# Results from different studies.
# ALDH1A3: Retinaldehyde dehydrogenase 3 (ALDH1A3, Homo sapiens, UniProt P47895)
# MAOB: Amine oxidase [flavin-containing] B (MAOB, Homo sapiens, UniProt P27338)
# Comt: Catechol O-methyltransferase (Comt, Rattus norvegicus, UniProt P22734)
# HDAC9: Histone deacetylase 9 (HDAC9, Homo sapiens, UniProt Q9UKV0)
# Pancreatic alpha-amylase: Pancreatic alpha-amylase (Homo sapiens, UniProt P04746)
# PADI4: Protein-arginine deiminase type-4 (PADI4, Homo sapiens, UniProt Q9UM07)
# CHRM4: Muscarinic acetylcholine receptor M4 (CHRM4, Homo sapiens, UniProt P08173)
# CA9: Carbonic anhydrase 9 (CA9, Homo sapiens, UniProt Q16790)
# GLO1: Lactoylglutathione lyase (GLO1, Homo sapiens, UniProt Q04760)
Structure (SMILES),target,effect on,mode,technique,setting,IC50 [µM]
OC[C@H]1O[C@@H](Oc2ccc(O)c3cccc(O)c23)[C@H](O)[C@@H](O)[C@@H]1O,ALDH1A3,enzyme activity,inhibitor,,,< 10
O=C(Nc1ccc(F)c(Br)c1)c1ccc2c(c1)C(=O)NC2=O,MAOB,enzyme activity,inhibitor,,,0.011
O=C(O)CC(O)(CC(=O)O)C(=O)O,Comt,enzyme activity,inhibitor,,,947
COc1ccc(N(Cc2csc(-c3ccc(C)cc3)n2)C(=O)CCCCCC(=O)NO)cc1,HDAC9,enzyme activity,inhibitor,,,> 10
COc1cc(/C=N/NC(=S)N/N=C/c2ccc(F)cc2)ccc1Oc1ccnc2cc(Cl)ccc12,Pancreatic alpha-amylase,enzyme activity,inhibitor,absorbance,,54.3
Cc1ccc(COc2ccc3ccc(C(=O)N[C@@H](CCCNC(=N)CCl)C(=O)NCc4ccccc4)cc3c2)cc1,PADI4,enzyme activity,inhibitor,fluorescence,with preincubation,2.19
COc1cc(/C=N/NC(=S)NN=Cc2scnc2C)ccc1Oc1ccnc2cc(Cl)ccc12,Pancreatic alpha-amylase,enzyme activity,inhibitor,absorbance,,57.1
O=C(Nc1ccc(Cl)c(Cl)c1)c1ccc2c(c1)C(=O)NC2=O,MAOB,enzyme activity,inhibitor,,,0.014
COc1ccc(N(Cc2nc(-c3ccc(F)cc3)cs2)C(=O)CCCCCC(=O)NO)cc1,HDAC9,enzyme activity,inhibitor,,,> 10
O=C(CCNC(=O)CNC(=O)CC(c1ccccc1)(c1ccccc1)c1ccccc1)NC[C@@H]1CCCN(Cc2cccnc2F)C1,CHRM4,ligand displacement,,radioligand,cell membranes,> 30
NS(=O)(=O)c1ccc(Nc2nc(-c3cc4cc(Br)ccc4oc3=O)cs2)c(Br)c1,CA9,enzyme activity,inhibitor,,,0.86
O=C(Nc1cccc(Br)c1)c1ccc2c(c1)C(=O)NC2=O,MAOB,enzyme activity,inhibitor,,,0.18
N=C(CCl)NCCC[C@H](NC(=O)c1cccc(-c2ccc(B(O)O)cc2)c1)c1nc2ccccc2[nH]1,PADI4,enzyme activity,inhibitor,fluorescence,with preincubation,0.588
O=C(Nc1ccc(Cl)c(F)c1)c1ccc2c(c1)C(=O)NC2=O,MAOB,enzyme activity,inhibitor,,,0.029
Cc1ccc(-c2cccc(C=O)c2)c(C)c1,ALDH1A3,enzyme activity,inhibitor,,,14.9
COc1cc(/C=N/NC(=S)N/N=C/c2ccccc2)ccc1Oc1ccnc2cc(Cl)ccc12,Pancreatic alpha-amylase,enzyme activity,inhibitor,absorbance,,46.4
NS(=O)(=O)c1ccc(-c2ccc(Nc3ccncc3)cc2)cc1,CA9,enzyme activity,inhibitor,,,0.21
CN(C)c1ccc2cc(C(=O)N[C@@H](CCCNC(=N)CCl)c3nc4ccccc4[nH]3)ccc2c1,PADI4,enzyme activity,inhibitor,fluorescence,with preincubation,1.06
C[C@@]12C[C@@]3(O)O[C@@H](O1)[C@]1(COC(=O)c4ccccc4)[C@H]3C[C@@]12O[C@@H]1O[C@H](COC(=O)c2cc(O)c(O)c(O)c2)[C@@H](O)[C@H](O)[C@H]1O,Comt,enzyme activity,inhibitor,,,16.2
O=C(CCNC(=O)CNC(=O)CC(c1ccccc1)(c1ccccc1)c1ccccc1)NC[C@H]1CCCN(Cc2ccc(F)cc2)C1,CHRM4,ligand displacement,,radioligand,cell membranes,13.5
COc1cc(/C=N/NC(=S)NN=Cc2cccs2)ccc1Oc1ccnc2cc(Cl)ccc12,Pancreatic alpha-amylase,enzyme activity,inhibitor,absorbance,,60
O=C(N[C@@H](CSCc1ccccc1)C(=O)NO)c1ccccc1,GLO1,enzyme activity,inhibitor,,,5.27
O=C(Nc1cccc(Cl)c1)c1ccc2c(c1)C(=O)NC2=O,MAOB,enzyme activity,inhibitor,,,0.29
O=C(NO)c1ccc(Cn2cnc3c(Nc4ccc(Cl)cc4)ncnc32)cc1,HDAC9,enzyme activity,inhibitor,,,0.385
N=C(CCl)NCCC[C@H](NC(=O)c1ccc2cc(Br)ccc2c1)C(=O)NCc1ccccc1,PADI4,enzyme activity,inhibitor,fluorescence,with preincubation,0.393
Nc1nc2c(s1)C(c1ccccc1Cl)CC(=O)N2 (stereo not drawn),ALDH1A3,enzyme activity,inhibitor,,,< 10
N=C(CCl)NCCC[C@H](NC(=O)c1ccc(B(O)O)cc1)c1nc2ccccc2[nH]1,PADI4,enzyme activity,inhibitor,fluorescence,with preincubation,2.2
CN1CCC(CNc2ccc3ncc(-c4cccc(OC(F)(F)F)c4)n3n2)CC1,"Histamine H1 receptor (HRH1, Homo sapiens, UniProt P35367)",calcium signal,antagonist,,,8.45
N=C(CCl)NCCC[C@H](NC(=O)c1cccc(-c2ccc(B(O)O)cc2)c1)C(=O)NCc1ccccc1,PADI4,enzyme activity,inhibitor,fluorescence,with preincubation,0.708
COc1cc(/C=N/NC(=S)N/N=C\c2ccc(Cl)c(Cl)c2)ccc1Oc1ccnc2cc(Cl)ccc12,Pancreatic alpha-amylase,enzyme activity,inhibitor,absorbance,,45.7
COc1nc2ccc(Br)cc2cc1[C@@H](c1ccccc1)[C@@](O)(CCN(C)C)c1cccc2ccccc12,ALDH1A3,enzyme activity,inhibitor,,,< 10
CS(=O)(=O)Nc1ccc(Nc2nc(-c3cc4cc(Br)ccc4oc3=O)cs2)cc1Oc1ccccc1,CA9,enzyme activity,inhibitor,,,5.74
COc1cc(/C=N/NC(=S)N/N=C/c2ccc(C=O)cc2)ccc1Oc1ccnc2cc(Cl)ccc12,Pancreatic alpha-amylase,enzyme activity,inhibitor,absorbance,,58.7
O=C(N[C@@H](CSCc1nc2cc([N+](=O)[O-])ccc2[nH]1)C(=O)NO)c1ccccc1,GLO1,enzyme activity,inhibitor,,,454
COc1ccc2cc(C(=O)N[C@@H](CCCNC(=N)CCl)C(=O)NCc3ccccc3)[nH]c2c1,PADI4,enzyme activity,inhibitor,fluorescence,with preincubation,0.362
CN1CCN(c2nc(-c3cc4cc(Br)ccc4oc3=O)cs2)CC1,CA9,enzyme activity,inhibitor,,,1.35
N=C(CCl)NCCC[C@H](NC(=O)c1cccc(NC(=O)c2cc3c(s2)CCC3)c1)C(=O)NCc1ccccc1,PADI4,enzyme activity,inhibitor,fluorescence,with preincubation,0.454
COc1cc(/C=N/NC(=S)N/N=C\c2ccc([N+](=O)[O-])cc2)ccc1Oc1ccnc2cc(Cl)ccc12,Pancreatic alpha-amylase,enzyme activity,inhibitor,absorbance,,53
CCCNS(=O)(=O)Nc1ncnc(OCCOc2ncc(Br)cn2)c1-c1ccc(Br)cc1,"Endothelin receptor type B (EDNRB, Homo sapiens, UniProt P24530)",ligand displacement,,radioligand,cell membranes,1.37
